Data reported in article PMC6583925 (Journal of medicinal chemistry, 2019).
Entries after “also recorded” stand apart in the source; their conditions may differ.

target: T1, ABHD12 (Homo sapiens, UniProt Q8N2K0); assay: not given; assay type: biochemical; settings: FP-Rh probe 1 μM
T1 sequence (Q8N2K0 1-398): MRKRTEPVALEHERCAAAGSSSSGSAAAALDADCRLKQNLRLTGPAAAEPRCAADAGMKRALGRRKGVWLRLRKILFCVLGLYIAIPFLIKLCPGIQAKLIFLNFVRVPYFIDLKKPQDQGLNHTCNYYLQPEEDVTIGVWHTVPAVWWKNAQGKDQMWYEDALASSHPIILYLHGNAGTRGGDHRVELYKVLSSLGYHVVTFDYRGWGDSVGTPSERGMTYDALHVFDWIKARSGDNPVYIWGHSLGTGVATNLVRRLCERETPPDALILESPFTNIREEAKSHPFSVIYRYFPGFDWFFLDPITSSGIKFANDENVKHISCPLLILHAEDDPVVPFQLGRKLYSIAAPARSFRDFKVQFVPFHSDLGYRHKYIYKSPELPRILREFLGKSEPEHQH

Row | Compound | time-dependent inhibition of ABHD12
1 | FC(F)(F)c1cnc(N2CCC(NC(=S)Nc3cccnc3)CC2)c(Cl)c1 [DO130] | did not show time-dependent inhibition of ABHD12

target: T2, ABHD12 (Mus musculus, UniProt Q99LR1); assay: gel-based ABPP of mouse brain membrane proteome using the JJH350 probe; assay type: biochemical; settings: JJH350 probe; SAR statements
T2 sequence (Q99LR1 1-398): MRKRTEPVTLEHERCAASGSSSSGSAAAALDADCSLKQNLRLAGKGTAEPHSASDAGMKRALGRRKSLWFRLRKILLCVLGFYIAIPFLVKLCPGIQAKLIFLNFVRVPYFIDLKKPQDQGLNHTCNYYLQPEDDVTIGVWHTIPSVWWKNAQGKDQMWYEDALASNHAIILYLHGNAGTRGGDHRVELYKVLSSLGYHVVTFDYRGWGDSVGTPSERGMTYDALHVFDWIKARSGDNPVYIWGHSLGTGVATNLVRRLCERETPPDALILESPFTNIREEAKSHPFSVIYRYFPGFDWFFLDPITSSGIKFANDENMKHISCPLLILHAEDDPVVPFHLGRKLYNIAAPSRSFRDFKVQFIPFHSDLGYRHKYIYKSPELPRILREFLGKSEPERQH
How it was run: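 Mouse brain was dounce-homogenized in DPBS, cleared at 1,400 × g (3 min, 4 °C) and spun at 16,000 × g (45 min, 4 °C); the membrane pellet was washed and resuspended. Proteome (1 mg/mL) was pretreated with test compound (20 min rt for (thio)ureas; 45 min 37 °C for carbamates), then labeled with JJH350 (2 μM final, 45 min, 37 °C).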

Row | Compound | ABHD12 inhibitory activity, gel-based ABPP
2 | Cc1cnc(N2CCN(NC(=S)Nc3cccnc3)CC2)c(Cl)c1 [DO127] | did not show any ABHD12 inhibitory activity
3 | Cc1cnc(N2CCC(NC(=S)Nc3cccnc3)CC2)c(Cl)c1 [DO129, N-3-Pyridyl-N’-[1-{3-chloro-5-(methyl)pyridin-2-yl}piperidin-4-yl]thiourea] | exhibited ABHD12 inhibitory activity
4 | FC(F)(F)c1cnc(N2CCC(NC(=S)Nc3cccnc3)CC2)c(Cl)c1 [DO130] | ABHD12 inhibitory activity as commercial AW01275
5 | FC(F)(F)c1cnc(N2CCC(NC(=S)Nc3ccccc3)CC2)c(Cl)c1 [compound 12] | retained some ABHD12 inhibitory activity, albeit slightly lower than that of DO130
6 | FC(F)(F)c1cnc(N2CCCC(NC(=S)Nc3cccnc3)C2)c(Cl)c1 (stereo not shown) [compound 13, N-3-Pyridyl-N’-[1-{3-chloro-5-(trifluoromethyl)pyridin-2-yl}piperidin-3-yl]thiourea] | abolished ABHD12 inhibitory activity; also recorded: dramatically reduced ABHD12 inhibitory activity
7 | FC(F)(F)c1cnc(N2C3CCC2CC(NC(=S)Nc2cccnc2)C3)c(Cl)c1 (stereo not shown) [compound 21] | impaired ABHD12 activity relative to DO130
8 | S=C(Nc1cccnc1)NC1CCN(c2ncccc2Cl)CC1 [compound 22] | abolished ABHD12 activity up to 5 μM
9 | FC(F)(F)c1ccnc(N2CCC(NC(=S)Nc3cccnc3)CC2)c1 [compound 24] | first sub-micromolar inhibitors in this series
10 | FC(F)(F)c1cccc(N2CCC(NC(=S)Nc3cccnc3)CC2)n1 [compound 26] | first sub-micromolar inhibitors in this series
11 | COc1ccnc(N2CCC(NC(=S)Nc3cccnc3)CC2)c1 [compound 31] | even more deleterious effect

Now from value to compound:

Row | ABHD12 inhibitory activity, gel-based ABPP | Compound
12 | less active than (R)-DO271 | FC(F)(F)Oc1ccc(Oc2ccnc(N3CCC[C@H](NC(=S)Nc4cccnc4)C3)c2Cl)c(Cl)c1 [(S)-DO271]
13 | substantial loss in activity | O=C(Nc1cccnc1)NC1CCN(c2ncc(C(F)(F)F)cc2Cl)CC1 [compound 8]
14 | diminished potency towards ABHD12 | COc1ccc(NC(=S)NC2CCN(c3ncc(C(F)(F)F)cc3Cl)CC2)cn1 [compound 9, N-{6-(methoxy)Pyridin-3-yl}-N’-[1-{3-chloro-5-(trifluoromethyl)pyridin-2-yl}piperidin-4-yl]thiourea]
15 | diminished potency towards ABHD12 | FC(F)(F)c1cnc(N2CCC(NC(=S)Nc3cnc4ccccc4c3)CC2)c(Cl)c1 [compound 10]
16 | diminished potency towards ABHD12 | FC(F)(F)c1cnc(N2CCC(NC(=S)N3CCCc4ccccc43)CC2)c(Cl)c1 [compound 11]
17 | near-complete loss | FC(F)(F)c1cnc(N2CCC(NC(=S)Nc3cccnc3)C2)c(Cl)c1 (stereo not shown) [compound 14]
18 | substantial reductions | FC(F)(F)c1cnc(N2CCCC(NC(=S)Nc3cccnc3)CC2)c(Cl)c1 (stereo not shown) [compound 15]
19 | weakened ABHD12 activity | CN(C(=S)Nc1cccnc1)C1CCN(c2ncc(C(F)(F)F)cc2Cl)CC1 [compound 20]
20 | only a small loss in potency | FC(F)(F)c1ccc(N2CCC(NC(=S)Nc3cccnc3)CC2)nc1 [compound 23]
21 | increased potency | Fc1ccc(Oc2ccnc(N3CCC(NC(=S)Nc4cccnc4)CC3)c2)cc1 [compound 37]
22 | increased potency | FC(F)(F)Oc1ccc(Oc2ccnc(N3CCC(NC(=S)Nc4cccnc4)CC3)c2)cc1 [compound 38]
23 | did not alter potency | Cc1c(Oc2ccc(OC(F)(F)F)cc2)ccnc1N1CCC(NC(=S)Nc2cccnc2)CC1 [compound 40, N-3-Pyridyl-N’-(1-[3-methyl-4-{4-(trifluoromethoxy)phenoxy}pyridine-2-yl]piperidin-4-yl)thiourea]
24 | reduced ABHD12 inhibitory activity | N#Cc1c(Oc2ccc(OC(F)(F)F)cc2)ccnc1N1CCC(NC(=S)Nc2cccnc2)CC1 [compound 41]
25 | reduced ABHD12 inhibitory activity | FC(F)(F)Oc1ccc(Oc2ccnc(N3CCC(NC(=S)Nc4cccnc4)CC3)c2C(F)(F)F)cc1 [compound 42]

same assay, conditions: compared to 28 or 38

Row | increase in ABHD12 inhibitory activity [fold] | Compound
26 | > 10 | FC(F)(F)Oc1ccc(Oc2ccnc(N3CCC(NC(=S)Nc4cccnc4)CC3)c2Cl)cc1 [compound 39]

same assay, conditions: compared to DO264

Row | reduction in potency for ABHD12 inhibition | Compound
27 | ~ 10,000 fold | FC(F)(F)Oc1ccc(Oc2ccnc(N3CCCC(NC(=S)Nc4cccnc4)C3)c2Cl)c(Cl)c1 (racemic) [(S,R)-DO271]

same assay, conditions: relative to 39

Row | lower potency of regioisomers | Compound
28 | 3–4 fold | FC(F)(F)Oc1cccc(Oc2ccnc(N3CCC(NC(=S)Nc4cccnc4)CC3)c2Cl)c1 [compound 43]
29 | 3–4 fold | FC(F)(F)Oc1ccccc1Oc1ccnc(N2CCC(NC(=S)Nc3cccnc3)CC2)c1Cl [compound 44]

same assay, conditions: relative to the 4-CF3 analogue

Row | decrease in ABHD12 inhibitory activity on substituting the 4-CF3 group | Compound
30 | ~ 3 fold | S=C(Nc1cccnc1)NC1CCN(c2cc(Cl)ccn2)CC1 [compound 30]

target: T2, ABHD12; assay: not given; assay type: in vivo; settings: 30 mg/kg, i.p., mice
How it was run: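 Test compound was suspended in EtOH/PEG40 1:1 by bath sonication, then diluted with 9 volumes of DPBS (EtOH/PEG40/DPBS 1:1:18). Freshly prepared solution was given i.p. at 10 μL/g body weight. Mice were anesthetized with isoflurane and euthanized by cervical dislocation, and tissues were harvested. Tissue membrane proteomes were labeled with JJH350 (2 μM, 45 min, 37 °C), clicked to rhodamine azide and read by in-gel fluorescence.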

Row | in vivo inhibition of ABHD12 | Compound
31 | only marginal inhibition of ABHD12 | COc1ccc(N2CCN(C(=O)ON3C(=O)C4CN(C(=O)c5ccc(Oc6ccccc6)cc5)CCN4C3=O)CC2)cc1 (stereo not shown) [JJH329, 1,3-Dioxo-7-(4-phenoxybenzoyl)hexahydroimidazo[1,5-a]pyrazine-2(3H)-yl 4-(4-methoxyphenyl)piperazine-1-carboxylate]

target: T2, ABHD12; assay: gel-based competitive ABPP using the FP-Rh probe, mouse brain membrane proteome; assay type: biochemical; settings: up to 10 μM
How it was run: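 Mouse brain membrane fraction was prepared by dounce homogenization in DPBS, a 1,400 × g clearing spin, and a 16,000 × g spin (45 min, 4 °C). Proteome (1 mg/mL) was pretreated with test compound (20 min rt for (thio)ureas; 45 min 37 °C for carbamates), then labeled with FP-Rh (1 μM final, 45 min, 37 °C). Samples were quenched in SDS loading buffer, separated by SDS-PAGE and read by in-gel fluorescence.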

Row | ABHD12 activity | Compound
32 | negligible ABHD12 activity up to 10 μM | COc1ccc(N2CCN(C(=O)ON3C(=O)C4CN(Cc5ccc(Oc6ccccc6)cc5)CCN4C3=O)CC2)cc1 (stereo not shown) [ABC34]

target: T1, ABHD12; assay: lyso-PS hydrolysis; assay type: biochemical; settings: 17:1 lyso-PS 100 μM
How it was run: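 Test compound preincubated 20 min at room temperature with ABHD12-overexpressing HEK293T membrane (0.25 mg/mL) in DPBS. 17:1 lyso-PS added (100 μM final) and run 30 min at 37 °C. Quench: 2:1 CHCl3/MeOH containing 1 nmol 15:0 FFA internal standard. Organic phase analysed by LC-MS, ESI negative mode, SIM at m/z 267.20 (17:1 FFA product) and 241.20 (15:0 FFA).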

Row | Compound | ABHD12 inhibitory activity, lyso-PS substrate assay
33 | Cc1cnc(N2CCN(NC(=S)Nc3cccnc3)CC2)c(Cl)c1 [DO127] | did not show any ABHD12 inhibitory activity

tested on: serine hydrolases; assay: selectivity by gel-based ABPP with FP-Rh in mouse brain proteome; assay type: biochemical; settings: FP-Rh probe
How it was run: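 Mouse brain homogenised in DPBS and cleared at 1,400 × g. Membranes pelleted at 16,000 × g (45 min, 4 °C) and resuspended in DPBS; used at 1 mg/mL. Test compound pretreatment: (thio)ureas 20 min at room temperature, NHH-carbamates 45 min at 37 °C. FP-Rh labelling (1 μM final) 45 min at 37 °C. Readout: 10% SDS-PAGE, in-gel fluorescence, band intensities quantified.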

Row | Compound | selectivity / off-targets among serine hydrolases
34 | COc1ccc(N2CCN(C(=O)ON3C(=O)C4CN(C(=O)c5ccc(Oc6ccccc6)cc5)CCN4C3=O)CC2)cc1 (stereo not shown) [JJH329, 1,3-Dioxo-7-(4-phenoxybenzoyl)hexahydroimidazo[1,5-a]pyrazine-2(3H)-yl 4-(4-methoxyphenyl)piperazine-1-carboxylate] | ABHD6 was observed as the only off-target
